Laboratory results: ChEMBL document CHEMBL4014355 (J Med Chem, 2017)
Active and inactive are the calls of the source. The calls are words filed in the database; no cut-off is given here. Bridge positions count the residues as written; N and C are the ends. Square brackets hold non-standard residues; d marks the D form. Peptide text beside a SMILES is read from it. * marks the point of attachment. dPhg = N[C@@H](C(=O)O)c1ccccc1; Isobutyryl = CC(C)C(=O)*; Abu = CC[C@H](N)C(=O)O

Legend:
[1] = Inhibition of 5-FAM tracer binding to WDR5 delta23 mutant (24 to 334 residues) (unknown origin) expressed in Escherichia coli Rosetta 2 (DE3) cells after 3 hrs by fluorescence polarization assay; parameters: species or system Homo sapiens
[2] = biological target: MLL1-ASH2L/RbBP5/WDR5/DPY30 (Homo sapiens, UniProt P61964); assay: Inhibition of human N-terminal GST-tagged MLL1 (3735 to 3973 residues) interaction with human full length N-terminal 6xHis-tagged ASH2L/N-terminal 6xHis-tagged human full length RbBP5/human N-terminal 6xHis-tagged WDR5/human full length N-terminal 6xHis-tagged DPY30 assessed as decrease in H3K4me1-2 methylation preincubated for 30 mins followed by SAM/nucleosome mixture addition measured after 120 mins in absence of light by AlphaLISA assay; type: protein assay
MOLM-13 [3] = assay: Cytotoxicity against human MOLM13 cells harboring MLL-AF9 fusion protein assessed as cell growth inhibition after 4 days by WST8 assay; type: functional, cell-based; conditions: MOLM-13, 96 h
How it was run: (§1)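 Cells (MOLM-13 with MLL-AF9, MV4-11 with MLL-AF4, HL-60 with no MLL fusion) seeded at 1 × 10^4 cells/well and exposed to a range of inhibitor concentrations for 4 days, with 0.2% DMSO final in the medium. Viability was read by WST-8 kit. Three independent experiments, each in triplicate.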

MV4-11 [4] = assay: Cytotoxicity against human MV4-11 cells harboring MLL-AF4 fusion protein assessed as cell growth inhibition after 4 days by WST8 assay; type: functional, cell-based; conditions: MV4-11, 96 h; how it was run: as §1
HL-60 = assay: Cytotoxicity against human HL60 cells lacking MLL translocation assessed as cell growth inhibition after 4 days by WST8 assay; type: cell-based; conditions: HL-60, 96 h; how it was run: as §1
[5] = Selectivity ratio of IC50 for human HL60 cells lacking MLL translocation to IC50 for human MOLM13 cells harboring MLL-AF9 fusion protein
[6] = Selectivity ratio of IC50 for human HL60 cells lacking MLL translocation to IC50 for human MV4-11 cells harboring MLL-AF4 fusion protein
[7] = Half life in human microsomes; type: ADME, Microsome
[8] = Half life in rat microsomes; type: ADME, Microsome
[9] = Half life in mouse microsomes; type: ADME, Microsome
MV4-11 [10] = assay: Cytotoxicity against human MV4-11 cells harboring MLL-AF4 fusion protein assessed as cell growth inhibition after 7 days by WST8 assay; type: functional, cell-based; conditions: MV4-11, 168 h
How it was run: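 MV4-11 cells (MLL-AF4) plated at 5 × 10^4 cells/mL and treated with the compound. WST-8 viability was read on day 4. Then 10% of viable cells were moved to fresh medium with the same compound concentrations and cultured 3 more days. The day-7 read was also by WST-8.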

MOLM-13 [11] = assay: Cytotoxicity against human MOLM13 cells harboring MLL-AF9 fusion protein assessed as cell growth inhibition after 7 days by WST8 assay; type: functional, cell-based; conditions: MOLM-13, 168 h
How it was run: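 Long-term treatment of MOLM-13 plated at 5 × 10^4 cells/mL. Viability measured by WST-8 on day 4. Then 10% of viable cells were moved to fresh medium at the same compound concentration and cultured 3 more days, with viability read again on day 7.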

MOLM-13 [12] = assay: Cytotoxicity against human MOLM13 cells harboring MLL-AF9 fusion protein assessed as cell growth inhibition at 0.38 uM after 4 days by WST8 assay; type: functional; conditions: MOLM-13, 96 h, read-out: GI
MV4-11 [13] = assay: Cytotoxicity against human MV4-11 cells harboring MLL-AF4 fusion protein assessed as cell growth inhibition at 0.69 uM after 4 days by WST8 assay; type: functional; conditions: MV4-11, 96 h, read-out: GI
MV4-11 [14] = assay: Cytotoxicity against human MV4-11 cells harboring MLL-AF4 fusion protein assessed as cell growth inhibition at […] after 7 days by WST8 assay; type: functional; conditions: MV4-11, 168 h, read-out: GI
MOLM-13 [15] = assay: Cytotoxicity against human MOLM13 cells harboring MLL-AF9 fusion protein assessed as cell growth inhibition at 0.10 uM after 7 days by WST8 assay; type: functional; conditions: MOLM-13, 168 h, read-out: GI
[16] = Stability of compound in cell culture media at 0.5 mM after 7 days by Waters ACQUITY UPLC analysis
[17] = biological target: Histone-lysine N-methyltransferase 2B (Homo sapiens) (UniProt Q9UMN6); assay: Inhibition of MLL2 (unknown origin) H3K4 methyltransferase activity using biotinyl-H3 peptide (1 to 21 residues) and using [3H]-S adenosylmethionine as methyl donor up to 100 uM after 1 hr by scintillation counting
[18] = biological target: Histone-lysine N-methyltransferase 2C (Homo sapiens) (UniProt Q8NEZ4); assay: Inhibition of MLL3 (unknown origin) H3K4 methyltransferase activity using biotinyl-H3 peptide (1 to 21 residues) and using [3H]-S adenosylmethionine as methyl donor up to 100 uM after 1 hr by scintillation counting
[19] = biological target: Histone-lysine N-methyltransferase 2D (Homo sapiens) (UniProt O14686); assay: Inhibition of MLL4 (unknown origin) H3K4 methyltransferase activity using biotinyl-H3 peptide (1 to 21 residues) and using [3H]-S adenosylmethionine as methyl donor up to 100 uM after 1 hr by scintillation counting
[20] = biological target: Histone-lysine N-methyltransferase SETD1A (Homo sapiens) (UniProt O15047); assay: Inhibition of SET1a (unknown origin) H3K4 methyltransferase activity using biotinyl-H3 peptide (1 to 21 residues) and using [3H]-S adenosylmethionine as methyl donor up to 100 uM after 1 hr by scintillation counting
[21] = biological target: Histone-lysine N-methyltransferase SETD1B (Homo sapiens) (UniProt Q9UPS6); assay: Inhibition of […] (unknown origin) H3K4 methyltransferase activity using biotinyl-H3 peptide (1 to 21 residues) and using [3H]-S adenosylmethionine as methyl donor up to 100 uM after 1 hr by scintillation counting

Chain of Histone-lysine N-methyltransferase 2C (Homo sapiens) (Q8NEZ4 whole entry, the tested form may be a part): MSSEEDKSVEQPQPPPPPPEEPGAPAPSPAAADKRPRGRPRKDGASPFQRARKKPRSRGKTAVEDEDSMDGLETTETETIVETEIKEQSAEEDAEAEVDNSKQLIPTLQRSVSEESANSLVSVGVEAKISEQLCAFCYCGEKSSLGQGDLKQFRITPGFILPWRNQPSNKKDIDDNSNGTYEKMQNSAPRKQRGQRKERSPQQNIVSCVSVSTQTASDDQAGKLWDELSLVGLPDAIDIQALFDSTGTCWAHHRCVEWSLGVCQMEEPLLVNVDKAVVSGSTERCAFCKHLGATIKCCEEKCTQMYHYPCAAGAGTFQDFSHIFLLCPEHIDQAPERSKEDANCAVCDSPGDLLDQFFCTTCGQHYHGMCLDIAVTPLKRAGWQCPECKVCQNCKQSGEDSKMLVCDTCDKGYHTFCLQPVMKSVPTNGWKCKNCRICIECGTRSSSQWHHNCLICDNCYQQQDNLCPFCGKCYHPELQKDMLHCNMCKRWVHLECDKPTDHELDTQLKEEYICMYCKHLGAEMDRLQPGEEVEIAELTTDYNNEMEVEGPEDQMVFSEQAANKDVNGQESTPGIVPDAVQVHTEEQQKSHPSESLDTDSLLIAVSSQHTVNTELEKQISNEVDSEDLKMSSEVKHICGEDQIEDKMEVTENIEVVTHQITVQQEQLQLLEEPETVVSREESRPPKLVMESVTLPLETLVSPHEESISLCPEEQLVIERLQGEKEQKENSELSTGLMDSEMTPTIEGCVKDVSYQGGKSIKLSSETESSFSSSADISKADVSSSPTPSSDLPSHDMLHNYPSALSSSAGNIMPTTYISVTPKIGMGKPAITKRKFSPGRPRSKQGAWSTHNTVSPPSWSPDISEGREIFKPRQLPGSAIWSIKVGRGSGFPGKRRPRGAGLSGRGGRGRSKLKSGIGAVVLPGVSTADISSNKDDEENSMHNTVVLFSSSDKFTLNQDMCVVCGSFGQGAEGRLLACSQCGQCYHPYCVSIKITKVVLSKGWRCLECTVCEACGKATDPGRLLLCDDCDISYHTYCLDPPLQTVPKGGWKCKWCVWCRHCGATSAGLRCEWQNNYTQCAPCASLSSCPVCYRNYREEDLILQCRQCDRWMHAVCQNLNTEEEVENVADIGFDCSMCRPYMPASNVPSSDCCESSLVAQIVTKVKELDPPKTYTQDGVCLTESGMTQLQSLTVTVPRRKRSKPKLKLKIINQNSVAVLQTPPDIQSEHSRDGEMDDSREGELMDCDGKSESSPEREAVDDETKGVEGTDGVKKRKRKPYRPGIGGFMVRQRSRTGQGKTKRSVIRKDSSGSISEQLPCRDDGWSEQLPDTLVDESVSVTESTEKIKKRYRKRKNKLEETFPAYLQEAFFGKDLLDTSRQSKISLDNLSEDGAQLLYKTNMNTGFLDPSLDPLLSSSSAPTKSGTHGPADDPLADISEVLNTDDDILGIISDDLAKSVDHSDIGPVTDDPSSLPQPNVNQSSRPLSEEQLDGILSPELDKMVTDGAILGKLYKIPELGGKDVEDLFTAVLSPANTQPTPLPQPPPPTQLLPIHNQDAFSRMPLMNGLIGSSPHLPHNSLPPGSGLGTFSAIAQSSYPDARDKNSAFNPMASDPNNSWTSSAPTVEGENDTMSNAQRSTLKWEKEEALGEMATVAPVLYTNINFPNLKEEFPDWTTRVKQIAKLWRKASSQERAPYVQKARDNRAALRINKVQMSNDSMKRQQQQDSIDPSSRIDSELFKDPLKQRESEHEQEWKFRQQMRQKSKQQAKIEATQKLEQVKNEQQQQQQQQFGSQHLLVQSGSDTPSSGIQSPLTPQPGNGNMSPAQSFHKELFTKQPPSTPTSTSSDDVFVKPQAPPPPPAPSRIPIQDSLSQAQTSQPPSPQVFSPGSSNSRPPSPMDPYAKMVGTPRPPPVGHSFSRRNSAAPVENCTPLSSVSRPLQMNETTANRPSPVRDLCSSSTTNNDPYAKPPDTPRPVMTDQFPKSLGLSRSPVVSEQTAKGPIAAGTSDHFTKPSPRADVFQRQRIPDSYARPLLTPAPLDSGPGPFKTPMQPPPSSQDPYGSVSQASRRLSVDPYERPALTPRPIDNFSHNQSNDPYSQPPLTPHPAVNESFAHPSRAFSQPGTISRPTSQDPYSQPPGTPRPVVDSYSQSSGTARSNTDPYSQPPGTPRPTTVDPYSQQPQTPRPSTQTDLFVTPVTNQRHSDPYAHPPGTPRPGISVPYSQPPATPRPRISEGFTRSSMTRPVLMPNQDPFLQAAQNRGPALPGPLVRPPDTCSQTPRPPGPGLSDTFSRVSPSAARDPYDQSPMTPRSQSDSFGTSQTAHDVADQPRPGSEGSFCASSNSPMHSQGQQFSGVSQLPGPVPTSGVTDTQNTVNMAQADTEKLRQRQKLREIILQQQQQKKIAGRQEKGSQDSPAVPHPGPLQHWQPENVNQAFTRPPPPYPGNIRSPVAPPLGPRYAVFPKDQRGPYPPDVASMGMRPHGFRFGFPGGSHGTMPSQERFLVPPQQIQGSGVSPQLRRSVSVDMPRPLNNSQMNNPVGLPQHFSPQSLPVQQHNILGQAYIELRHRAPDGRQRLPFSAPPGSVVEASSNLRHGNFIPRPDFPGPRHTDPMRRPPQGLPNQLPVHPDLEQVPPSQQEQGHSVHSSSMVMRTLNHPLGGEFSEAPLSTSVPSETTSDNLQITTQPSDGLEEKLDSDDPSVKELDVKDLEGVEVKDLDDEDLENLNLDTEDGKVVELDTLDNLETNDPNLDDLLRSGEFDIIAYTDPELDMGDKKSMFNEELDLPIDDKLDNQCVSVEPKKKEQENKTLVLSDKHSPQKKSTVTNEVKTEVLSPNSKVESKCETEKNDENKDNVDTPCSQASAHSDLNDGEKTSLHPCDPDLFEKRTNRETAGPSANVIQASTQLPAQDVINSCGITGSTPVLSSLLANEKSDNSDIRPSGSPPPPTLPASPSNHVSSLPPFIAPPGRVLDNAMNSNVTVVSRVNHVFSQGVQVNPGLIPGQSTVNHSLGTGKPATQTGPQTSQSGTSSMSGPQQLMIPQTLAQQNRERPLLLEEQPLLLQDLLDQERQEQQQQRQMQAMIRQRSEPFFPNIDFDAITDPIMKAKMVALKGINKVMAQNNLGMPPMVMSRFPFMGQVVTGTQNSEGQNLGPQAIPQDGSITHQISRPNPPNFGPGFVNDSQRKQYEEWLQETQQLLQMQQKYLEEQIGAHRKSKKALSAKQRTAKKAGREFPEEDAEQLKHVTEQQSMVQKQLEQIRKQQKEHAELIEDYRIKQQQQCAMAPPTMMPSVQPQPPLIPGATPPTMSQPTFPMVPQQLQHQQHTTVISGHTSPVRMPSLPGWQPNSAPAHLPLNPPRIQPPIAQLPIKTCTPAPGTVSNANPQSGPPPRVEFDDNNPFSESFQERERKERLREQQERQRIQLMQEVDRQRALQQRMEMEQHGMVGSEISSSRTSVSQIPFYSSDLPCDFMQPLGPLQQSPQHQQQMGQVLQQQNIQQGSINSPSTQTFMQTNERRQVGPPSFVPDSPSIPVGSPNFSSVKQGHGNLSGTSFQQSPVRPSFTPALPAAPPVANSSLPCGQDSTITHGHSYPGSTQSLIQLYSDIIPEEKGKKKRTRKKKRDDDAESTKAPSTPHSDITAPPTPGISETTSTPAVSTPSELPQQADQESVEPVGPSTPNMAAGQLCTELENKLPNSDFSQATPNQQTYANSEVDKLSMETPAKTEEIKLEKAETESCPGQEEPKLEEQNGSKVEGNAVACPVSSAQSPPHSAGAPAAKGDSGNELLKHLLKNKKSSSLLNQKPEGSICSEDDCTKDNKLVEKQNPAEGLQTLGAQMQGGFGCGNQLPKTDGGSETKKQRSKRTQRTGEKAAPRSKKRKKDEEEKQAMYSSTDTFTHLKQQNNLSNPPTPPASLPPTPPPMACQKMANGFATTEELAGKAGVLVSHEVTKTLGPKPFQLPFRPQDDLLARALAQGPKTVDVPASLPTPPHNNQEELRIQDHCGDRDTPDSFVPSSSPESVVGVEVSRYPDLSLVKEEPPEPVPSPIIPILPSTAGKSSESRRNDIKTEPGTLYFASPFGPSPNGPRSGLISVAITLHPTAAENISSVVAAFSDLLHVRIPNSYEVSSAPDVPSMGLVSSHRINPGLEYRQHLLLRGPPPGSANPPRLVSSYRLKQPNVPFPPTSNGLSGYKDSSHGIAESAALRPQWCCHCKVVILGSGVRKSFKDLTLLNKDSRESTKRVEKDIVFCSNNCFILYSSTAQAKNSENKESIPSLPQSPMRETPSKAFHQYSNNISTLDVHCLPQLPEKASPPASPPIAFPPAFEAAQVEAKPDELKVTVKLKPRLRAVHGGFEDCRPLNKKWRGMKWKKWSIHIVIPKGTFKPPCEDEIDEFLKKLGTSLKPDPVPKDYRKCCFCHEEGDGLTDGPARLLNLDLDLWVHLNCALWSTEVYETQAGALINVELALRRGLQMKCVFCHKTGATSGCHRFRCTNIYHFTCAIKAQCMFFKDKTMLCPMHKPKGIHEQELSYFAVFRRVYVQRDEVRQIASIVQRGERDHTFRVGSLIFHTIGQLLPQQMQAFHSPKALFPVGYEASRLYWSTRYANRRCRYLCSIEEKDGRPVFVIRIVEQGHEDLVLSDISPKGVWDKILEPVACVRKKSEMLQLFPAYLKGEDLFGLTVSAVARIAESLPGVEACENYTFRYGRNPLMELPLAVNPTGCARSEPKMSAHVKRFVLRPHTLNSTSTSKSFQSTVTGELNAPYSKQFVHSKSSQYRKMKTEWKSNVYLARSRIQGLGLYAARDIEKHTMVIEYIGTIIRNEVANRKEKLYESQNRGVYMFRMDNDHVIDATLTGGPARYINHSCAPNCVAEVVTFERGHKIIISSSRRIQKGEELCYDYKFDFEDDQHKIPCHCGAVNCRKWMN

Compound	IC50 [1]	Ki [1]	IC50 [2]	IC50 (MOLM-13 [3])	IC50 (MV4-11 [4])	IC50 (HL-60)	Ratio IC50 [5]	Ratio IC50 [6]	half-life [7]	half-life [8]	half-life [9]	other results
CC[C@@H]1NC(=O)[C@H](CCCNC(=N)N)NC(=O)[C@](C)(NC(=O)C(C)C)CCNC(=O)[C@@H](c2ccccc2)NC1=O.O=C(O)C(F)(F)F	1.08 nM	< 1 nM	12.6 nM	280 nM	460 nM	17.4 µM	>30	>30	> 60 min	> 60 min	> 60 min	
CC[C@@H]1NC(=O)[C@H](CCCNC(=N)N)NC(=O)[C@H](NC(=O)C(C)C)CCCCNC(=O)[C@@H](c2ccccc2)NC1=O (Isobutyryl-[dK]R[Abu][dPhg]; lactam 1-C)	298 nM	60.3 nM	> 10000 nM	> 100000 nM	> 100000 nM	> 100 µM						
CC[C@@H]1NC(=O)[C@H](CCCNC(=N)NC)NC(=O)[C@](C)(NC(=O)C(C)C)CCNC(=O)[C@@H](c2ccccc2)NC1=O.O=C(O)C(F)(F)F	0.9 nM	< 1 nM	12.7 nM	210 nM	250 nM	8.56 µM	>30	>30	> 60 min	> 60 min	> 60 min	IC50 (MV4-11 [10]): 290 nM; IC50 (MOLM-13 [11]): 100 nM; inhibition of growth at 0.38 µM (MOLM-13 [12]): 75%; inhibition of growth at 0.69 µM (MV4-11 [13]): 75%; inhibition of growth at […] (MV4-11 [14]): > 95%; inhibition of growth at 0.1 µM (MOLM-13 [15]): > 95%; Stability [16]: Stable; inhibition [17]: inactive; inhibition [18]: inactive; inhibition [19]: inactive; inhibition [20]: inactive; inhibition [21]: inactive
CC[C@@H]1NC(=O)[C@H](CCCNC(=N)N)NC(=O)[C@](C)(NC(=O)C(C)C)CCCCN(C)C(=O)[C@@H](c2ccccc2)NC1=O.O=C(O)C(F)(F)F	1.6 nM	< 1 nM	190 nM						> 60 min	> 60 min	> 60 min	
CC[C@@H]1NC(=O)[C@H](CCCNC(=N)NC)NC(=O)[C@](C)(NC(=O)C(C)C)CCNC(=O)[C@H](c2ccccc2)NC1=O	2 nM	< 1 nM	477 nM	14300 nM	35000 nM							
CC[C@@H]1NC(=O)[C@H](CCCNC(=N)N)NC(=O)[C@](C)(NC(=O)C(C)C)CCCNC(=O)[C@@H](c2ccccc2)NC1=O.O=C(O)C(F)(F)F	0.97 nM	< 1 nM	84.8 nM	1280 nM	1290 nM	46.8 µM	>30	>30	> 60 min	> 60 min	> 60 min	
CC[C@@H]1NC(=O)[C@H](CCCNC(=N)N)NC(=O)[C@](C)(NC(=O)C(C)C)CCCCN(C)C(=O)[C@@H](c2ccc(F)cc2)NC1=O.O=C(O)C(F)(F)F	1.6 nM	< 1 nM	138 nM	16200 nM	5200 nM	60 µM			> 60 min	> 60 min	> 60 min	
CC[C@@H]1NC(=O)[C@H](CCCNC(=N)N)NC(=O)[C@](C)(NC(=O)C(C)C)CCCCN(C)C(=O)[C@@H](c2ccc(Cl)cc2)NC1=O.O=C(O)C(F)(F)F	1.5 nM	< 1 nM	124 nM						> 60 min	> 60 min	> 60 min	
